From ChEMBL document CHEMBL1122426, “Radioiodine-labeled N,N-dimethyl-N'-(2-hydroxy-3-alkyl-5-iodobenzyl)-1,3-propanediamines for brain perfusion imaging” (J Med Chem, 1983)

Columns and labels:
[1] = tested on: Rattus norvegicus; assay: Biodistribution of I-125 labeled compound in rat blood, 1 hr after intravenous injection. value expressed in average % dose per organ; format: ADME, organism-based; details: in vivo
[2] = tested on: Rattus norvegicus; assay: Biodistribution of I-125 labeled compound in rat blood, 2 min after intravenous injection. value expressed in average % dose per organ; format: ADME, organism-based; details: in vivo
[3] = tested on: Rattus norvegicus; assay: Biodistribution of I-125 labeled compound in rat brain, 1 hr after intravenous injection. value expressed in average % dose per organ; format: ADME, organism-based; details: in vivo
[4] = tested on: Rattus norvegicus; assay: Biodistribution of I-125 labeled compound in rat brain to blood ratio, 2 min after intravenous injection. value expressed in % dose per gram ratio; format: ADME, organism-based
Procedure, shortened: (§1)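 Rats given I-125 diamine iv; tissue activity at 2 min or 1 h compared with diluted injected-dose aliquots. % dose per gram approximated as % dose per organ divided by mean organ weight (brain 1.65 g; blood 18 g). Ratio taken from the per-gram values.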

[5] = tested on: Rattus norvegicus; assay: Biodistribution of I-125 labeled compound in rat liver, 1 hr after intravenous injection. value expressed in average % dose per organ; format: ADME, organism-based; details: in vivo
[6] = tested on: Rattus norvegicus; assay: Biodistribution of I-125 labeled compound in rat liver, 2 min after intravenous injection. value expressed in average % dose per organ; format: ADME, organism-based; details: in vivo
[7] = tested on: Rattus norvegicus; assay: Biodistribution of I-125 labeled compound in rat lungs, 1 hr after intravenous injection. value expressed in average % dose per organ; format: ADME, organism-based, Lung; details: in vivo
[8] = tested on: Rattus norvegicus; assay: Biodistribution of I-125 labeled compound in rat thyroid, 2 min after intravenous injection. value expressed in average % dose per organ; format: ADME, organism-based, Thyroid gland; details: in vivo
[9] = tested on: Rattus norvegicus; assay: Biodistribution of I-125 labeled compound in rat brain, 2 min after intravenous injection. value expressed in average % dose per organ; format: ADME, organism-based; details: in vivo
[10] = tested on: Rattus norvegicus; assay: Biodistribution of I-125 labeled compound in rat heart, 1 hr after intravenous injection. value expressed in average % dose per organ; format: ADME, organism-based; details: in vivo
[11] = species: Rattus norvegicus; assay: Distribution coefficient at pH 7.0 in rat; format: ADME, organism-based
Procedure, shortened: (§2)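 Octanol/buffer partition: I-125 labeled diamine mixed with 3 g each of 1-octanol and 0.1 M phosphate buffer at pH 7.0 or 7.4, vortexed 3× 1 min, centrifuged 5 min. Two 0.5 g samples of each layer counted. Value is cpm/g octanol over cpm/g buffer, usually repeated three times.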

[12] = species: Rattus norvegicus; assay: Distribution coefficient at pH 7.4 in rat; format: ADME, organism-based; procedure, shortened: as §2
[13] = tested on: Rattus norvegicus; assay: Biodistribution of I-125 labeled compound in rat thyroid, 1 hr after intravenous injection. value expressed in average % dose per organ; format: ADME, organism-based, Thyroid gland; details: in vivo
[14] = The protein binding ability of compound was expressed in Percent free; format: ADME; details: read-out: % free
Procedure, shortened: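 Binding to pooled human serum was measured by equilibrium dialysis. 0.4 mL serum and 0.4 mL 0.15 M phosphate buffer, pH 7.4, were separated by a membrane, and 0.025 μCi radiolabeled diamine was added on the buffer side. Cells were rotated at 37 °C for 18 h, and aliquots from both sides were weighed and counted. % free = buffer/serum radioactivity concentration ratio × 100. The membrane was also counted.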

[15] = tested on: Rattus norvegicus; assay: Biodistribution of I-125 labeled compound in rat lungs, 2 min after intravenous injection. value expressed in average % dose per organ; format: ADME, organism-based, Lung; details: in vivo
[16] = tested on: Rattus norvegicus; assay: Biodistribution of I-125 labeled compound in rat muscle, 1 hr after intravenous injection. value expressed in average % dose per organ; format: ADME, organism-based, Muscle tissue; details: in vivo
[17] = tested on: Rattus norvegicus; assay: Biodistribution of I-125 labeled compound in rat muscle, 2 min after intravenous injection. value expressed in average % dose per organ; format: ADME, organism-based, Muscle tissue; details: in vivo
[18] = tested on: Rattus norvegicus; assay: Biodistribution of I-125 labeled compound in rat heart, 2 min after intravenous injection. value expressed in average % dose per organ; format: ADME, organism-based; details: in vivo
[19] = tested on: Rattus norvegicus; assay: Biodistribution of I-125 labeled compound in rat brain to blood ratio, 1 hr after intravenous injection. value expressed in % dose per gram ratio; format: ADME, organism-based; procedure, shortened: as §1
[20] = tested on: Rattus norvegicus; assay: Biodistribution of I-125 labeled compound in rat lungs, 1 hr after intravenous injection. value expressed in average % dose per organ; value may range from 11.5 to 26.1; format: ADME, organism-based, Lung; details: in vivo
[21] = tested on: Rattus norvegicus; assay: Biodistribution of I-125 labeled compound in rat blood, 1 hr after intravenous injection. value expressed in average % dose per organ; value may range from 0.99 to 1.37; format: ADME, organism-based; details: in vivo
[22] = tested on: Rattus norvegicus; assay: Biodistribution of I-125 labeled compound in rat heart, 2 min after intravenous injection. value expressed in average % dose per organ; value may range from 2.20 to 3.07; format: ADME, organism-based; details: in vivo
[23] = tested on: Rattus norvegicus; assay: Biodistribution of I-125 labeled compound in rat brain, 1 hr after intravenous injection. value expressed in average % dose per organ; value may range from 1.51 to 2.17; format: ADME, organism-based; details: in vivo
[24] = tested on: Rattus norvegicus; assay: Biodistribution of I-125 labeled compound in rat brain, 2 min after intravenous injection. value expressed in average % dose per organ; value may range from 1.45 to 1.89; format: ADME, organism-based; details: in vivo
[25] = tested on: Rattus norvegicus; assay: Biodistribution of I-125 labeled compound in rat blood, 2 min after intravenous injection. value expressed in average % dose per organ; value may range from 2.74 to 5.33; format: ADME, organism-based; details: in vivo
[26] = tested on: Rattus norvegicus; assay: Biodistribution of I-125 labeled compound in rat liver, 1 hr after intravenous injection. value expressed in average % dose per organ; value may range from 7.32 to 10.1; format: ADME, organism-based; details: in vivo
[27] = tested on: Rattus norvegicus; assay: Biodistribution of I-125 labeled compound in rat liver, 2 min after intravenous injection. value expressed in average % dose per organ; value may range from 6.36 to 14.2; format: ADME, organism-based; details: in vivo
[28] = tested on: Rattus norvegicus; assay: Biodistribution of I-125 labeled compound in rat thyroid, 2 min after intravenous injection. value expressed in average % dose per organ; value may range from 0.15 to 0.25; format: ADME, organism-based, Thyroid gland; details: in vivo
[29] = tested on: Rattus norvegicus; assay: Biodistribution of I-125 labeled compound in rat heart, 1 hr after intravenous injection. value expressed in average % dose per organ; value may range from 1.12 to 1.86; format: ADME, organism-based; details: in vivo
[30] = tested on: Rattus norvegicus; assay: Biodistribution of I-125 labeled compound in rat thyroid, 1 hr after intravenous injection. value expressed in average % dose per organ; value may range from 0.16 to 0.26; format: ADME, organism-based, Thyroid gland; details: in vivo
[31] = tested on: Rattus norvegicus; assay: Biodistribution of I-125 labeled compound in rat lungs, 2 min after intravenous injection. value expressed in average % dose per organ; value may range from 24.6 to 42.2; format: ADME, organism-based, Lung; details: in vivo
[32] = tested on: Rattus norvegicus; assay: Biodistribution of I-125 labeled compound in rat muscle, 1 hr after intravenous injection. value expressed in average % dose per organ; value may range from 11.3 to 17.1; format: ADME, organism-based, Muscle tissue; details: in vivo
[33] = tested on: Rattus norvegicus; assay: Biodistribution of I-125 labeled compound in rat muscle, 2 min after intravenous injection. value expressed in average % dose per organ; value may range from 4.59 to 12.0; format: ADME, organism-based, Muscle tissue; details: in vivo
[34] = tested on: Rattus norvegicus; assay: Biodistribution of I-125 labeled compound in rat blood, 1 hr after intravenous injection. value expressed in average % dose per organ; value may range from 1.64 to 1.91; format: ADME, organism-based; details: in vivo
[35] = tested on: Rattus norvegicus; assay: Biodistribution of I-125 labeled compound in rat blood, 2 min after intravenous injection. value expressed in average % dose per organ; value may range from 3.95 to 6.09; format: ADME, organism-based; details: in vivo
[36] = tested on: Rattus norvegicus; assay: Biodistribution of I-125 labeled compound in rat heart, 2 min after intravenous injection. value expressed in average % dose per organ; value may range from 2.13 to 2.96; format: ADME, organism-based; details: in vivo
[37] = tested on: Rattus norvegicus; assay: Biodistribution of I-125 labeled compound in rat liver, 1 hr after intravenous injection. value expressed in average % dose per organ; value may range from 11.0 to 13.4; format: ADME, organism-based; details: in vivo
[38] = tested on: Rattus norvegicus; assay: Biodistribution of I-125 labeled compound in rat brain, 1 hr after intravenous injection. value expressed in average % dose per organ; value may range from 0.95 to 1.00; format: ADME, organism-based; details: in vivo
[39] = tested on: Rattus norvegicus; assay: Biodistribution of I-125 labeled compound in rat liver, 2 min after intravenous injection. value expressed in average % dose per organ; value may range from 12.3 to 15.0; format: ADME, organism-based; details: in vivo
[40] = tested on: Rattus norvegicus; assay: Biodistribution of I-125 labeled compound in rat thyroid, 1 hr after intravenous injection. value expressed in average% dose per organ; value may range from 0.19 to 0.25; format: ADME, organism-based, Thyroid gland; details: in vivo
[41] = tested on: Rattus norvegicus; assay: Biodistribution of I-125 labeled compound in rat thyroid, 2 min after intravenous injection. value expressed in average % dose per organ; value may range from 0.13 to 0.19; format: ADME, organism-based, Thyroid gland; details: in vivo
[42] = tested on: Rattus norvegicus; assay: Biodistribution of I-125 labeled compound in rat brain, 2 min after intravenous injection. value expressed in average% dose per organ; value may range from 0.85 to 1.01; format: ADME, organism-based; details: in vivo
[43] = tested on: Rattus norvegicus; assay: Biodistribution of I-125 labeled compound in rat heart, 1 hr after intravenous injection. value expressed in average % dose per organ; value may range from 2.29 to 2.35; format: ADME, organism-based; details: in vivo
[44] = tested on: Rattus norvegicus; assay: Biodistribution of I-125 labeled compound in rat […] ratio, 1 hr after intravenous injection. value expressed in % dose per gram ratio; format: ADME, organism-based; details: in vivo
[45] = tested on: Rattus norvegicus; assay: Biodistribution of I-125 labeled compound in rat lungs, 1 hr after intravenous injection. value expressed in average % dose per organ; value may range from 15.1 to 17.1; format: ADME, organism-based, Lung; details: in vivo
[46] = tested on: Rattus norvegicus; assay: Biodistribution of I-125 labeled compound in rat lungs, 2 min after intravenous injection. value expressed in average % dose per organ; value may range from 31.6 to 34.0; format: ADME, organism-based, Lung; details: in vivo
[47] = tested on: Rattus norvegicus; assay: Biodistribution of I-125 labeled compound in rat muscle, 1 hr after intravenous injection. value expressed in average % dose per organ; value may range from 11.0 to 15. 8; format: ADME, organism-based, Muscle tissue; details: in vivo
[48] = tested on: Rattus norvegicus; assay: Biodistribution of I-125 labeled compound in rat muscle, 2 min after intravenous injection. value expressed in average % dose per organ; value may range from 5.95 to 6.51; format: ADME, organism-based, Muscle tissue; details: in vivo

Compound: CN(C)CCCNCc1cc(I)cc(C(C)(C)C)c1O
- Average dose per organ [1]: 2.79%
- Average dose per organ [2]: 4.16%
- Average dose per organ [3]: 1.67%
- Ratio [4]: 4.31%
- Average dose per organ [5]: 7.38%
- Average dose per organ [6]: 11.7%
- Average dose per organ [7]: 15.4%
- Average dose per organ [8]: 0.17%
- Average dose per organ [9]: 1.67%
- Average dose per organ [10]: 1.33%
- Distribution coefficient [11]: 522
- Distribution coefficient [12]: 1390
- Average dose per organ [13]: 0.2%
- fraction unbound [14]: 0.0607
- Average dose per organ [15]: 28.2%
- Average dose per organ [16]: 14.1%
- Average dose per organ [17]: 6.44%
- Average dose per organ [18]: 3.16%
- Ratio [19]: 6.43%

Compound: CCCc1cc(I)cc(CNCCCN(C)C)c1O
- Average dose per organ [20]: 16.1%
- Average dose per organ [21]: 1.15%
- Ratio [4]: 4.49%
- Average dose per organ [22]: 2.67%
- Average dose per organ [23]: 1.79%
- Average dose per organ [24]: 1.71%
- Average dose per organ [25]: 4.09%
- Average dose per organ [26]: 8.01%
- Average dose per organ [27]: 9.54%
- Average dose per organ [28]: 0.17%
- Average dose per organ [29]: 1.49%
- Distribution coefficient [11]: 44.8
- Distribution coefficient [12]: 176
- Average dose per organ [30]: 0.21%
- fraction unbound [14]: 0.159
- Average dose per organ [31]: 33%
- Average dose per organ [32]: 14.6%
- Average dose per organ [33]: 7.44%
- Ratio [19]: 16.7%

Compound: CN(C)CCCNCc1cc(I)cc(C2CCCCC2)c1O
- Average dose per organ [34]: 1.74%
- Average dose per organ [35]: 5.3%
- Ratio [4]: 1.91%
- Average dose per organ [36]: 2.51%
- Average dose per organ [37]: 12.4%
- Average dose per organ [38]: 0.97%
- Average dose per organ [39]: 13.8%
- Average dose per organ [40]: 0.22%
- Average dose per organ [41]: 0.16%
- Average dose per organ [42]: 0.94%
- Average dose per organ [43]: 2.33%
- Distribution coefficient [11]: 260
- Distribution coefficient [12]: 468
- fraction unbound [14]: 0.0517
- Ratio [44]: 5.99%
- Average dose per organ [45]: 16.3%
- Average dose per organ [46]: 33%
- Average dose per organ [47]: 13.4%
- Average dose per organ [48]: 6.17%
